In ChEMBL document CHEMBL4392853, “Characterising covalent warhead reactivity” (Bioorg Med Chem, 2019):
Active and inactive are the calls of the source. No cut-off for these calls is given here.

Key:
[1] = Reversible drug reactivity against serine in PBS buffer by NMR assay
Outline: (§1)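 NMR time-course following the warhead in solution with serine, with the amino acid at 10x the warhead concentration (pseudo-first-order). Run at pH 7.4. The rate constant was taken from the gradient of the line. Single determinations.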

[2] = Drug reactivity against cysteine in PBS buffer by NMR assay
Outline: (§2)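 Warhead reactivity toward cysteine was tracked by NMR, measuring the amount of warhead remaining in solution over time. Cysteine was used at 10x the warhead concentration, giving pseudo-first-order conditions. The rate constant is the gradient of the fitted line. Runs were at pH 7.4 and also at pH 9.8. Two warheads were run in triplicate and averaged; the others were run once.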

[3] = Reversible drug reactivity against cysteine in PBS buffer by NMR assay; outline: as §2
[4] = Drug reactivity against serine in PBS buffer by NMR assay; outline: as §1
[5] = Irreversible drug reactivity against cysteine in PBS buffer by NMR assay; outline: as §2
[6] = Irreversible drug reactivity against serine in PBS buffer by NMR assay; outline: as §1
[7] = Drug reactivity against cysteine in PBS buffer assessed as rate constant by NMR assay
Outline: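 Warhead reacted in solution with cysteine held at 10x the warhead concentration, giving pseudo-first-order kinetics. Remaining warhead was followed over time by NMR, and the rate constant was taken from the gradient of the line. Runs were at pH 7.4 and also at pH 9.8. Two warheads were run in triplicate and averaged; all others were run once.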

[8] = Drug reactivity against cysteine in PBS buffer assessed as half life by NMR assay

Row | Compound | Activity [1] | Activity [2] | Activity [3] | Activity [4] | Activity [5] | Activity [6] | K [7] | T1/2 [8] [min]
1 | N#Cc1ccccc1 | Active | inactive | Active | inactive | – | – | – | –
2 | C=CC(=O)c1ccccc1 | Active | Active | Active | Active | – | – | – | –
3 | CC1(C)S[C@@H]2[C@H](N)C(=O)N2[C@H]1C(=O)O | – | inactive | – | inactive | Active | Active | – | –
4 | O=C1CC(c2ccccc2)N1 (stereo not drawn) | – | inactive | – | inactive | Active | Active | – | –
5 | O=S(=O)(F)c1ccccc1 | – | Active | – | Active | – | – | – | –
6 | N#Cc1ncccn1 | Active | Active | Active | Active | – | – | – | –
7 | COC(=O)Nc1ccccc1 | – | Active | – | Active | – | – | – | –
8 | O=C(c1ccccc1)C(F)(F)F | Active | inactive | Active | inactive | – | – | – | –
9 | C#CC(=O)c1ccccc1 | Active | Active | Active | Active | – | – | – | –
10 | O=C1CCN1c1ccccc1 | – | inactive | – | inactive | Active | Active | – | –
11 | OB1OCc2ccccc21 | Active | inactive | Active | inactive | – | – | – | –
12 | N#Cc1ccccn1 | Active | inactive | Active | inactive | – | – | – | –
13 | C=CS(=O)(=O)Nc1ccccc1 | Active | Active | Active | Active | – | – | 6.73 ×10⁻⁴ /s | 17.2
14 | CN(C)C/C=C/C(=O)Nc1ccccc1 | Active | Active | Active | Active | – | – | – | –
15 | C=CC(=O)Nc1ccccc1 | Active | Active | Active | Active | – | – | 8.38 ×10⁻⁵ /s | –
16 | c1ccc(C2CO2)cc1 (stereo not drawn) | Active | Active | Active | Active | – | – | – | –
